In test [1] the test system is Plasmodium berghei. Kind of test: Blood schizonticidal activity against Plasmodium berghei MEN. It is filed as functional. Summed up: (§1)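 Mice infected with parasitised donor blood of drug-sensitive or drug-resistant lines were given a single subcutaneous dose daily on 4 consecutive days, starting 3 h post-infection, across a dose range. Compounds were dissolved in water or sonicated into 0.1% Tween 80. Parasitaemia was read from thin blood films 1 day after treatment ended and compared with sham-treated controls. ED50/ED90 came from log dose/probit plots, with a resistance index at the ED90 level.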

The subject of test [2] is Plasmodium berghei. In words: Blood schizonticidal activity against Plasmodium berghei NPN. Type of test: functional. In outline:
as §1

Test [3] relates to Plasmodium berghei. In words: Blood schizonticidal activity against Plasmodium berghei NS. It is filed as functional. In outline:
as §1

Test [4] has as its system Plasmodium berghei. In words: Blood schizonticidal activity against Plasmodium berghei ART. It is filed as functional. In outline:
as §1

Test [5] relates to Plasmodium berghei. Kind of test: Blood schizonticidal activity against Plasmodium berghei QS. Type of test: functional. Summed up: as §1
Test [6] has as its system Plasmodium berghei. Kind of test: Blood schizonticidal activity against Plasmodium berghei 1100. It is filed as functional. Summed up:
as §1

Test [7] has as its system Plasmodium falciparum. Kind of test: In vitro inhibitory activity against Plasmodium falciparum (sierra leone clone). It is filed as functional, organism-based.
For test [8], the system named is Plasmodium berghei. Kind of test: Blood schizonticidal activity against Plasmodium berghei B. It is filed as functional. In outline: as §1
The subject of test [9] is Plasmodium berghei. In words: Blood schizonticidal activity against Plasmodium berghei RC. It is filed as functional. In outline: as §1
In test [10] the test system is Plasmodium berghei. In words: Blood schizonticidal activity against Plasmodium berghei PYR. Type of test: functional. In outline:
as §1

Test [11] deals with Plasmodium berghei. In words: Blood schizonticidal activity against Plasmodium berghei N. Type of test: functional. Summed up: as §1
Test [12] concerns Plasmodium berghei. Kind of test: Blood schizonticidal activity against Plasmodium berghei N/1100. Type of test: functional. In outline: as §1
Test [13] deals with Plasmodium berghei. In words: Blood schizonticidal activity against Plasmodium berghei P. Type of test: functional. Summed up: as §1
Test [14] deals with Plasmodium falciparum. In words: Inhibitory concentration against Plasmodium falciparum W2 Indochina. Type of test: functional, organism-based. Summed up:
(§2)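 Micromanipulation-derived P. falciparum clones were tested by semiautomated microdilution at 0.5% parasitemia and 1.5% hematocrit. Drugs were dissolved in DMSO and diluted in medium with 10% plasma, giving serial dilutions over a 64-fold range. Plates were held at 37 °C under 5% O2/5% CO2/90% N2 for 24 h, then pulsed with tritiated hypoxanthine for 18–20 h. Uptake was counted by scintillation, and IC50 was obtained by nonlinear regression.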

Test [15] relates to Plasmodium berghei. In words: Blood schizonticidal activity against Plasmodium berghei N/HAL. Type of test: functional. Summed up:
as §1

Test [16] concerns Plasmodium falciparum. Kind of test: Inhibitory concentration against Plasmodium falciparum D6 (Sierra Leone). Type of test: functional, organism-based. Summed up:
as §2

For test [17], the system named is Plasmodium berghei. Kind of test: Blood schizonticidal activity against Plasmodium berghei ORA. Type of test: functional. Summed up:
as §1

The structures appear in SMILES notation. Converted amounts (≈) assume the structure as drawn.

Regarding `C[C@@H]1CC[C@H]2[C@@H](C)C(=O)O[C@@H]3O[C@@]4(C)CC[C@@H]1[C@]32OO4` [ARTEMISININ], the ED90 with Plasmodium berghei [1] stood at 6.2; in the test on Plasmodium berghei [2], 90; in the test with Plasmodium berghei [3], 10; with Plasmodium berghei [4], 49; in the test on Plasmodium berghei [5] it was 24; in the test with Plasmodium berghei [6], 17. For the same molecule, the ED90 with Plasmodium berghei [8] is 8.2; in the test on Plasmodium berghei [9] it was 630; in the test with Plasmodium berghei [10], 4.8; with Plasmodium berghei [11], 2.3; with Plasmodium berghei [13], 12; in the test on Plasmodium berghei [15], 31. In the test on Plasmodium berghei [17], this molecule displayed an ED90 of 7.5. Also, the “I 90” value in the test on Plasmodium berghei [1] is 1.5; in the test on Plasmodium berghei [2], 21.4; in the test with Plasmodium berghei [3] it was 2.4; in the test with Plasmodium berghei [4], 21.3; in the test on Plasmodium berghei [5], 10.4; with Plasmodium berghei [8] it was 2. Further, the “I 90” value with Plasmodium berghei [9] was 150; with Plasmodium berghei [10], 1.1; with Plasmodium berghei [11] it was 1; in the test on Plasmodium berghei [12], 4; in the test on Plasmodium berghei [13], 2.9; in the test with Plasmodium berghei [15], 13.5. In the test with Plasmodium berghei [17], the “I 90” value came out at 1.8. Further, the IC50 came out at 2.97 ng/mL (≈ 0.0105 µM) with Plasmodium falciparum [7], 6.41 nM in the test on Plasmodium falciparum [14] and 10.5 nM with Plasmodium falciparum [16].

For the molecule `OC(c1cc(C(F)(F)F)nc2c(C(F)(F)F)cccc12)C1CCCCN1` (stereo not given) [MEFLOQUINE], the IC50 worked out at 5.75 nM in the test on Plasmodium falciparum [14] and 33.4 nM with Plasmodium falciparum [16].

Turning to `CCO[C@H]1O[C@@H]2OC3(C)CC[C@H]4[C@H](C)CC[C@@H]([C@H]1C)[C@@]24O3` (single isomer, unassigned), the figures for the IC50 in the test on Plasmodium falciparum [7] and with Plasmodium falciparum [16] were 172 ng/mL (≈ 0.579 µM) and 580 nM, respectively.

Consider `C[C@H]1[C@@H](O)O[C@@H]2OC3(C)CC[C@H]4[C@H](C)CC[C@@H]1[C@@]24O3` (single isomer, unassigned), for which the concentration for half-maximal inhibition (IC50) with Plasmodium falciparum [7] is 136 ng/mL (≈ 0.505 µM); in the test on Plasmodium falciparum [16] it was 506 nM.

With `C[C@H]1[C@H](OC(=O)CCC(=O)O)O[C@@H]2O[C@@]3(C)CC[C@H]4[C@H](C)CC[C@@H]1[C@@]24OO3` [SODIUM ARESUNATE], the IC50 amounted to 1.66 nM in the test on Plasmodium falciparum [14] and 2.18 nM with Plasmodium falciparum [16].

For `CO[C@H]1O[C@@H]2O[C@@]3(C)CC[C@H]4[C@H](C)CC[C@@H]([C@H]1C)[C@@]24OO3` [ARTEMETHER], the IC50 was found to be 3.34 nM in the test with Plasmodium falciparum [14] and 4.49 nM in the test on Plasmodium falciparum [16].

As for `CCO[C@H]1O[C@@H]2O[C@@]3(C)CC[C@H]4[C@H](C)CC[C@@H]([C@H]1C)[C@@]24OO3` [ARTEMOTIL], the ED90 in the test on Plasmodium berghei [1] is listed as 2.2; in the test on Plasmodium berghei [2] it was 2.5; in the test on Plasmodium berghei [3], 2.2; with Plasmodium berghei [4], 2.3; with Plasmodium berghei [5], 1.4; in the test with Plasmodium berghei [6], 4.2. The ED90 came to 0.9 in the test on Plasmodium berghei [8]; 8.2 in the test with Plasmodium berghei [9]; 0.8 with Plasmodium berghei [10]; 0.5 in the test on Plasmodium berghei [11]; 0.8 in the test with Plasmodium berghei [13]; 2.1 in the test on Plasmodium berghei [15]. In the test on Plasmodium berghei [17], this molecule registered an ED90 of 0.8. Also, the “I 90” value in the test with Plasmodium berghei [1] was 2; in the test on Plasmodium berghei [2], 2.3; in the test with Plasmodium berghei [3], 2; in the test on Plasmodium berghei [4], 4.6; in the test with Plasmodium berghei [5], 2.8; with Plasmodium berghei [8], 0.8. The “I 90” value turned out to be 7.5 with Plasmodium berghei [9]; 0.7 with Plasmodium berghei [10]; 1 in the test with Plasmodium berghei [11]; 3.8 with Plasmodium berghei [12]; 0.7 with Plasmodium berghei [13]; 4.2 in the test on Plasmodium berghei [15]. The “I 90” value in the test with Plasmodium berghei [17] was 0.7. For the same molecule, the IC50 in the test with Plasmodium falciparum [7] was found to be 1.27 ng/mL (≈ 0.00407 µM); in the test with Plasmodium falciparum [14] it was 2.94 nM; with Plasmodium falciparum [16], 4.07 nM.

`C[C@@H]1CC[C@H]2[C@@H](C)C(=O)O[C@@H]3O[C@@]4(C)CC[C@@H]1[C@]32O4` [DEOXYARTEMISININ] registered an IC50 with Plasmodium falciparum [16] of 2860 nM.

As to `C[C@H]1[C@@H](O)O[C@@H]2O[C@@]3(C)CC[C@H]4[C@H](C)CC[C@@H]1[C@@]24OO3` [ARTENIMOL], the concentration for half-maximal inhibition (IC50) with Plasmodium falciparum [7] worked out at 0.52 ng/mL (≈ 0.00183 µM); with Plasmodium falciparum [14], 1.79 nM; with Plasmodium falciparum [16], 1.83 nM.

Turning to `CCO[C@@H]1O[C@@H]2OC3(C)CC[C@H]4[C@H](C)CC[C@@H]([C@H]1C)[C@@]24OO3` (single isomer, unassigned) [ALPHA-ARTEETHER], the ED90 worked out at 1.7 in the test with Plasmodium berghei [1]; 3.5 in the test on Plasmodium berghei [2]; 1.5 with Plasmodium berghei [3]; 29 with Plasmodium berghei [4]; 13.8 with Plasmodium berghei [5]; 4.1 in the test with Plasmodium berghei [6]. The ED90 in the test with Plasmodium berghei [8] is 2.9; in the test on Plasmodium berghei [9], 16.5; in the test on Plasmodium berghei [10] it was 1.3; in the test on Plasmodium berghei [11], 1.3; in the test on Plasmodium berghei [13], 2.5; in the test on Plasmodium berghei [15], 9.5. The same molecule registered an ED90 in the test on Plasmodium berghei [17] of 0.8. In addition, the “I 90” value in the test on Plasmodium berghei [1] was determined as 1.4; in the test on Plasmodium berghei [2], 2.9; in the test on Plasmodium berghei [3], 1.3; in the test on Plasmodium berghei [4], 22.3; with Plasmodium berghei [5], 10.6; with Plasmodium berghei [8] it was 2.4. The “I 90” value in the test on Plasmodium berghei [9] is 13.8; in the test with Plasmodium berghei [10], 1.1; in the test on Plasmodium berghei [11] it was 1; with Plasmodium berghei [12], 3.4; in the test with Plasmodium berghei [13], 2.1; in the test with Plasmodium berghei [15], 7.3. Moreover, in the test with Plasmodium berghei [17], the “I 90” value is on record as 0.7. The IC50 with Plasmodium falciparum [14] was determined as 3.07 nM; in the test with Plasmodium falciparum [16], 4.18 nM.

For orientation: IC50 means the midpoint of a concentration-inhibition curve. A higher IC50 goes with a need for much substance.
